Measured values published in ChEMBL document CHEMBL4689842, “EUbOPEN Chemogenomics Library wave 1” (2021).
Values joined by “and” are separate entries in the source; they are usually repeats but may differ in a detail not shown here. Equal entries are not always repeated.

Legend:
Format in all cases: toxicity, cell-based
Fibroblast [1] = test: Multiplex assay against human fibroblast; settings: 1 µM, compound concentration 1 uM
In short: (§1)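 Cells were classed with CellPathfinder machine-learning gating, first as Hoechst high-intensity objects or normal cells, then (normal cells) as healthy, pyknosed or fragmented nuclei, and finally (pyknosed cells) as mitotic or apoptotic. Staining of live cells at seeding used Hoechst33342, BioTracker Green Microtubule Cytoskeleton Dye, MitoTracker Red and Annexin V Alexa Fluor 680, with imaging on a CQ1 microscope at 37°C and 5% CO2 after compound addition. Tubulin, mitochondrial-mass and membrane-permeability phenotypes are per cents of healthy-nucleus cells.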

HEK-293T [2] = test: Multiplex assay against HEK293T; settings: human, 1 µM, compound concentration 1 uM; in short: as §1;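 as to Population Tubulin-Different-Phenotype (%): share of the cells with healthy nuclei that show this phenotype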
U2OS [3] = test: Multiplex assay against U2OS; settings: human, 1 µM, compound concentration 1 uM; in short: as §1
HEK-293T [4] = test: Incucyte cell viability with HEK293T; settings: human, 10 µM, compound concentration 10 uM; also: filed as whole numbers so only -1 and 0 and 1 occur
Fibroblast [5] = test: Incucyte cell viability with human fibroblast; settings: 10 µM, compound concentration 10 uM; also: filed as whole numbers so only -1 and 0 and 1 occur
U2OS [6] = test: Incucyte cell viability with U2OS; settings: human, 10 µM, compound concentration 10 uM; also: filed as whole numbers so only -1 and 0 and 1 occur
[7] = 6 h, replicate number 1, timepoint 6 hours
[8] = 12 h, replicate number 1, timepoint 12 hours
[9] = 18 h, replicate number 1, timepoint 18 hours
[10] = 24 h, replicate number 1, timepoint 24 hours

## COc1cc(Nc2ccnc3ccc(Br)cc23)cc(OC)c1OC
Fibroblast [1]; 12 h, replicate 1
  Population Apoptotic (%): 51% and 75%
  Population Fragmented Nuclei (%): 26% and 28%
  Population Healthy Nuclei (%): 50% and 56%
  Population Hoechst High Intensity Objects (%): 11%
  Population Membrane Permeable-Phenotype (%): 5% and 4%
  Population Mitochondria Different-Phenotype (%): 22% and 8%
  Population Mitotic Cells (%): 48% and 25%
  Population Normal (%): 88%
  Population Pyknosed Nuclei (%): 23% and 15%
  Total Cell Count: 152 and 176
Fibroblast [1]; 12 h, replicate 2
  Population Apoptotic (%): 50%
  Population Fragmented Nuclei (%): 66% and 79%
  Population Hoechst High Intensity Objects (%): 49% and 39%
  Population Membrane Permeable-Phenotype (%): 11% and 0%
  Population Mitotic Cells (%): 50%
  Population Normal (%): 50% and 60%
  Population Pyknosed Nuclei (%): 6% and 11%
  Population Tubulin-Different-Phenotype (%): 11% and 0%
  Total Cell Count: 65 and 56
Fibroblast [1]; 24 h, replicate 1
  Population Apoptotic (%): 76%
  Population Fragmented Nuclei (%): 28% and 23%
  Population Healthy Nuclei (%): 55% and 61%
  Population Hoechst High Intensity Objects (%): 15%
  Population Membrane Permeable-Phenotype (%): 6% and 1%
  Population Mitochondria Different-Phenotype (%): 1%
  Population Mitotic Cells (%): 23%
  Population Normal (%): 84%
  Population Pyknosed Nuclei (%): 15%
  Total Cell Count: 189 and 165
Fibroblast [1]; 24 h, replicate 2
  Population Fragmented Nuclei (%): 65% and 71%
  Population Healthy Nuclei (%): 31% and 15%
  Population Hoechst High Intensity Objects (%): 42% and 34%
  Population Membrane Permeable-Phenotype (%): 9% and 0%
  Population Mitochondria Different-Phenotype (%): 18% and 40%
  Population Normal (%): 57% and 65%
  Population Tubulin-Different-Phenotype (%): 0% and 20%
  Total Cell Count: 61 and 49
HEK-293T [2]; 12 h, replicate 1
  Population Apoptotic (%): 21% and 25%
  Population Fragmented Nuclei (%): 24% and 18%
  Population Healthy Nuclei (%): 35% and 54%
  Population Hoechst High Intensity Objects (%): 16%
  Population Membrane Permeable-Phenotype (%): 12% and 4%
  Population Mitotic Cells (%): 78% and 74%
  Population Normal (%): 83%
  Population Pyknosed Nuclei (%): 40% and 27%
  Total Cell Count: 627 and 585
HEK-293T [2]; 12 h, replicate 2
  Population Apoptotic (%): 17% and 8%
  Population Fragmented Nuclei (%): 11% and 4%
  Population Healthy Nuclei (%): 59% and 75%
  Population Membrane Permeable-Phenotype (%): 3% and 0%
  Population Mitotic Cells (%): 82% and 91%
  Population Normal (%): 92% and 97%
  Population Pyknosed Nuclei (%): 29% and 20%
  Total Cell Count: 1015 and 1049
HEK-293T [2]; 24 h, replicate 1
  Population Apoptotic (%): 32% and 19%
  Population Fragmented Nuclei (%): 23% and 12%
  Population Healthy Nuclei (%): 41% and 67%
  Population Hoechst High Intensity Objects (%): 14% and 10%
  Population Membrane Permeable-Phenotype (%): 7%
  Population Mitotic Cells (%): 67% and 80%
  Population Normal (%): 85% and 89%
  Population Pyknosed Nuclei (%): 35% and 20%
  Population Tubulin-Different-Phenotype (%): 30% and 15%
  Total Cell Count: 604 and 574
HEK-293T [2]; 24 h, replicate 2
  Population Apoptotic (%): 14% and 7%
  Population Fragmented Nuclei (%): 11% and 8%
  Population Healthy Nuclei (%): 50% and 79%
  Population Hoechst High Intensity Objects (%): 8% and 3%
  Population Membrane Permeable-Phenotype (%): 2% and 1%
  Population Mitochondria Different-Phenotype (%): 55%
  Population Mitotic Cells (%): 86% and 92%
  Population Normal (%): 91% and 96%
  Total Cell Count: 1011 and 1289
U2OS [3]; 12 h, replicate 1
  Population Apoptotic (%): 45% and 33%
  Population Fragmented Nuclei (%): 9% and 8%
  Population Healthy Nuclei (%): 83% and 79%
  Population Hoechst High Intensity Objects (%): 6% and 5%
  Population Membrane Permeable-Phenotype (%): 22% and 14%
  Population Mitochondria Different-Phenotype (%): 28% and 29%
  Population Mitotic Cells (%): 54% and 66%
  Population Normal (%): 93% and 94%
  Population Pyknosed Nuclei (%): 7% and 11%
  Population Tubulin-Different-Phenotype (%): 39% and 14%
  Total Cell Count: 135 and 196
U2OS [3]; 12 h, replicate 2
  Population Fragmented Nuclei (%): 12% and 20%
  Population Healthy Nuclei (%): 70% and 71%
  Population Hoechst High Intensity Objects (%): 12% and 19%
  Population Membrane Permeable-Phenotype (%): 25% and 16%
  Population Mitochondria Different-Phenotype (%): 38% and 23%
  Population Normal (%): 87% and 80%
  Population Pyknosed Nuclei (%): 16%
  Population Tubulin-Different-Phenotype (%): 37% and 22%
  Total Cell Count: 102 and 150
U2OS [3]; 24 h, replicate 1
  Population Apoptotic (%): 31% and 83%
  Population Fragmented Nuclei (%): 11% and 13%
  Population Healthy Nuclei (%): 71% and 66%
  Population Hoechst High Intensity Objects (%): 6%
  Population Membrane Permeable-Phenotype (%): 18% and 16%
  Population Normal (%): 93%
  Population Pyknosed Nuclei (%): 17% and 20%
  Population Tubulin-Different-Phenotype (%): 21% and 22%
  Total Cell Count: 259 and 175
U2OS [3]; 24 h, replicate 2
  Population Fragmented Nuclei (%): 10% and 14%
  Population Healthy Nuclei (%): 58% and 59%
  Population Hoechst High Intensity Objects (%): 16%
  Population Membrane Permeable-Phenotype (%): 22% and 17%
  Population Mitochondria Different-Phenotype (%): 57% and 19%
  Population Normal (%): 83%
  Population Pyknosed Nuclei (%): 31% and 25%
  Population Tubulin-Different-Phenotype (%): 33% and 28%
  Total Cell Count: 113 and 193
HEK-293T [4]; [7]
  Growth Rate: 0
HEK-293T [4]; [8]
  Growth Rate: 0
HEK-293T [4]; [9]
  Growth Rate: 0
HEK-293T [4]; [10]
  Growth Rate: 0
Fibroblast [5]; [7]
  Growth Rate: 0
Fibroblast [5]; [8]
  Growth Rate: 0
Fibroblast [5]; [9]
  Growth Rate: 0
Fibroblast [5]; [10]
  Growth Rate: 0
U2OS [6]; 0 h, replicate number 1, timepoint 0 hours
  Growth Rate: 0
U2OS [6]; [7]
  Growth Rate: 0
U2OS [6]; [8]
  Growth Rate: 0
U2OS [6]; [9]
  Growth Rate: 0
U2OS [6]; [10]
  Growth Rate: 0
